In the library only some 3.8% were active in any assay of this set; here they are far more common.
Beta apoptosis – beta cell apoptosis inhibition. protection from apoptosis, % (test concentration not listed). 300,000 tested, 0.8% active. INS-1E cytokine-induced death, ATP luminescence, 48 h; percent of positive-control rescue, neutral wells zero. AID 435005;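 active = Every replicate reaches about 75%, or at least half do and their mean reaches it too, limit read from the data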;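 note: higher means more ATP so stronger rescue from cytokine killing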
MC4R antag cAMP – human MC4R antagonism in cAMP assay. AID 540295. 360,000 tested, 0.48% active. inhibition, % at 6.5 µM. P32245. MC4R-expressing cells, MTII-stimulated cAMP, LANCE TR-FRET;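 active = inhibition above its plate's cutoff, the mean of tested wells on that plate plus 3 SD, cut at about 29% in these data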
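Material: U2OS-MC4R stable cell line | Reagent: Melanotan II challenge after compound preincubation | Doses: One concentration, 6.5 µM nominal | Incubation: 30-min compound preincubation, 1-h Melanotan II challenge, 1-h detection, room temperature | Signal: TR-FRET cAMP assay | Replicates: One well per compound, no replicates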
ANO1 activ – mouse TMEM16A channel activation, primary screen | AID 623877 | HEK293 TMEM16A/YFP-H148Q/I152L, iodide quench fluorescence; active compounds read low | Q8BHY3 | 340,000 tested, 0.3% active | B-score at 10 µM;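 active = fluorescence-ratio B-score plate-corrected deviation score at least 3 library SD below zero, with starting fluorescence score within 5 deviations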;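 note: channel opened by trigger with iodide after compound preincubation; score built on the fluorescence ratio of max minus min over baseline; more negative score means more quench and so TMEM16A activation or potentiation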
CSC inhib – cancer stem cell inhibition. inhibition, % at 7.5 µM. AID 2717. 300,000 tested, 1.1% active. cancer stem cell-like cells viability, luminescence; in the data active = inhibition above about 75%; tested in HMLE shEcad cells
MC4R ag barr – human MC4R agonism via beta-arrestin; 360,000 tested, 0.98% active; AID 540308; activation, % at 8.9 µM; U2OS MC4R beta-arrestin complementation, luminescence; percent of melanotan II response, DMSO zero; P32245;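 active = activation above a per-plate cutoff, the mean activation of sample wells on that plate plus 3 SD, cut at about 8% in these data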
ANO1 block – inhibitors of mouse TMEM16A calcium-activated chloride channel; Q8BHY3; HEK293 TMEM16A/YFP iodide influx fluorescence, ionomycin; normalized B-score (activity score, 25-100; higher = stronger inhibition) at 10 µM; 310,000 tested, 1.2% active;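 active = ratio plate-corrected score three or more library SD toward inhibition, starting fluorescence score within five deviations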;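 note: score derived from kinetic fluorescence span divided by baseline fluorescence per well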
MC4R barr ag – human MC4R beta-arrestin agonism confirmation; shares compounds with MC4R ag barr; U2OS MC4R beta-arrestin recruitment, luminescence; scaled DMSO 0%, Melanotan II 100%; activation, % at 8.9 µM; 2,400 tested, 31% active;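 active = mean activation across replicates above the hit cutoff set in the earlier primary screen, cut at about 8% in these data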
MOR-DOR barr ag – counter-screen for MC4R agonists: agonists of mu-delta opioid heterodimer; shares compounds with MC4R ag barr; U2OS PathHunter beta-arrestin, beta-gal luminescence; percent of deltorphin B response, DMSO zero; activation, % at 9.2 µM; 2,400 tested, 5.8% active;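 active = mean activation across replicates exceeds the hit threshold derived in the earlier primary screen, cut at about 18% in these data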
Target sequence (P35372 whole entry, looked up): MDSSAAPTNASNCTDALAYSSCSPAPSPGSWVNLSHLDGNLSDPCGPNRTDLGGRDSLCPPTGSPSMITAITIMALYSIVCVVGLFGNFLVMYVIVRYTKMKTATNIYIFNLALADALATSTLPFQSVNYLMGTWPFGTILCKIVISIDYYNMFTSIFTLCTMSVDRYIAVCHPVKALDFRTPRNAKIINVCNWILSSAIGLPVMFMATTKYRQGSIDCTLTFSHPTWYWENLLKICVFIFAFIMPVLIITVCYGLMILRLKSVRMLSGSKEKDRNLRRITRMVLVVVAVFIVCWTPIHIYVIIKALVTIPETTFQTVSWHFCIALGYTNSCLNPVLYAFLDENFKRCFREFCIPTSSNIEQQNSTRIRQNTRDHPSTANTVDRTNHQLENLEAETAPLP
Target sequence (P41143 whole entry, looked up): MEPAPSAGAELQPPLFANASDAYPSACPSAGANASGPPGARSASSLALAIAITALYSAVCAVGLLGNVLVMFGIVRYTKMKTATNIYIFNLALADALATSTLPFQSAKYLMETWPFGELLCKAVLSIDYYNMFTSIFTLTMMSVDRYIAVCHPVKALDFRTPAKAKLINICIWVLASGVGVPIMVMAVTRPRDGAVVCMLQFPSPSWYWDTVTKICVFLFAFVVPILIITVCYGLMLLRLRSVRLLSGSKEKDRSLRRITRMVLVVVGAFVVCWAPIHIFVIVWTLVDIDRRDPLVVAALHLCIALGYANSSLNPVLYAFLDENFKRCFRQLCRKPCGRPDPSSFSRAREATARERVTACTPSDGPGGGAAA
A number is an active result; – = inactive; · = no result shown.

SMILES	Beta apoptosis	MC4R antag cAMP	ANO1 activ	CSC inhib	MC4R ag barr	ANO1 block	MC4R barr ag	MOR-DOR barr ag
CCOC(=O)C1(C#N)Cc2ccccc2C1	·	–	–	·	–	·	·	·
S=C(NCCCCN(Cc1ccc(Cl)cc1)c1ccc(Br)cn1)NCCCc1cnc[nH]1	·	–	·	·	10.3	·	10.7	–
Cc1nc(NC(=O)CSc2nc3cccnc3n2C2CCCCC2)sc1C	–	–	–	–	9.6	–	–	–
CC1CCCN(C(=O)c2ccc(S(=O)(=O)N3CCC(c4nc5ccccc5s4)CC3)cc2)C1 (centres undefined)	–	–	–	–	–	–	·	·
CN(C)CCNC(=O)/C(=C/c1ccc(-c2ccc(Cl)cc2)o1)NC(=O)c1ccccc1	–	–	–	–	–	–	·	·
NC(Cc1ccc(Cl)cc1)c1csc(Nc2ccc(C(F)(F)F)cn2)n1 (centres undefined)	·	–	·	·	–	·	·	·
N#Cc1c(N)c(C#N)c(-c2ccc3c(c2)OCO3)c2c1CCCC2	–	–	–	–	10	–	–	–
COC(=O)N/N=C/c1ccccc1OCCOc1ccc(OC)cc1	–	–	–	–	–	–	·	·
Cc1cccc(C)c1NC(=O)CN(C)C(C)C(=O)NCC(=O)Nc1ccc(F)c(F)c1F (centres undefined)	–	–	–	–	–	·	·	·
O=C(NCc1ccco1)Nc1nnc([C@H]2C[C@H](O)[C@@H](CO)O2)s1	·	–	·	·	–	·	·	·
Cc1ccc(-c2c3c(nc4sc(C(N)=O)c(N)c24)CCC3)cc1	–	–	–	–	–	–	·	·
Cc1ccc(-c2nn(CC(=O)NCc3cc(-c4nn(C)c(=O)c5ccccc45)ccc3C)c(=O)c3ccccc23)cc1	–	–	-7.78	–	15.5	–	25.1	–
COc1cnc(-c2ccccn2)nc1Sc1c(Cl)cccc1Cl	–	–	–	–	–	–	·	·
COc1ccc(-c2sc3ccc(OC)cc3c2C#Cc2cncn2C)cc1	–	–	–	·	–	·	·	·
COc1ccc(C2(C)NC(=O)N(CC(=O)Nc3ccc(C)cc3Br)C2=O)cc1OC (centres undefined)	–	–	–	–	–	–	·	·
CCOC(=O)c1ccc(NC(=O)NC2=NCCS2)cc1	·	–	·	·	–	·	·	·
O=S(=O)(N/N=C1/CCCc2ccccc21)c1ccc(Br)cc1	–	–	–	–	–	–	·	·
Cc1nn(C)c(C(=O)Nc2ccc(Br)cc2F)c1Br	–	–	–	–	13.3	–	–	–
O=C(COC(=O)/C=C/c1ccccc1Cl)NCCNC(=O)COC(=O)/C=C/c1ccccc1Cl	–	–	–	–	12	–	–	–
Cc1ccc(NC(=O)c2ccc(-c3nn(C)c(=O)c4ccccc34)cc2)cc1	–	–	–	–	21.8	–	–	–
CC[C@H](C)[C@H]1CNC(=O)C(=O)N1CC1CCN(CC2CCC(C)CC2)CC1 (some centres undefined)	·	–	·	·	–	·	·	·
Cc1c(-c2ccccc2)nc(N)c(C#N)c1-c1ccco1	–	–	–	–	12	–	–	–
CCOc1ccc(C(=O)Nc2ccc(N3CCN(C(=O)c4ccco4)CC3)cc2)cc1Br	·	–	–	·	14	·	–	–
O=C(N=Nc1c(O)n(Cc2ccccc2)c2ccccc12)c1cc2ccccc2cc1O	83.8	–	–	–	15.7	–	18.8	–
CC(=O)OC[C@H]1O[C@@H](Oc2cc3ccc(=O)oc3cc2OC(C)=O)[C@H](OC(C)=O)[C@@H](OC(C)=O)[C@@H]1OC(C)=O	·	–	·	·	–	·	·	·
SMILES	Beta apoptosis	MC4R antag cAMP	ANO1 activ	CSC inhib	MC4R ag barr	ANO1 block	MC4R barr ag	MOR-DOR barr ag
COc1ccc(CN2CC(C(=O)NCCCN3CCN(Cc4ccccc4)CC3)CC2=O)cc1 (centres undefined)	–	–	–	–	–	–	·	·
Cc1cccc(N2CCN(C(=O)CN3C(=O)NC4(CCCCCC4)C3=O)CC2)c1C	·	–	–	·	–	·	·	·
COCCN(C(=O)CSc1cc(C)c2ccccc2n1)c1c(N)n(CC(C)C)c(=O)[nH]c1=O	–	–	–	·	–	·	·	·
COC(=O)N/N=C/c1cc(N=Nc2ccccc2)ccc1O	–	–	–	–	–	–	·	·
O=C(CCSc1ccccc1)N1CCN(c2ccccc2)CC1	–	–	–	–	–	–	·	·
O=C1c2cccc3cc([N+](=O)[O-])cc(c23)C(=O)N1CCN1CCCC1	·	–	–	·	–	·	·	·
CC(=O)Nc1ccc(NC(=O)c2cccc(-c3cc4ccccc4oc3=O)c2)cc1	–	–	–	–	–	–	·	·
O=C(CN1CCN(c2ccccc2)CC1)Nc1ccc(Oc2ccccc2)cc1	·	–	–	–	19	–	–	–
CN(C)CCOc1ccc(-c2c(-c3ccsc3)sc3ccccc23)cc1	–	–	–	104	13	·	23	–
NC(=O)c1cc2cc(Cc3ccccc3Cl)ccc2oc1=O	–	–	–	–	11	–	–	–
COc1ccc(-c2sc3ccccc3c2-c2ccc(OCCN(C)C)cc2)cc1	76	–	–	142	21	·	45	–
COc1ccc(OC)c(NC(=O)C2(C)CCN2C(=O)C(C)(C)c2ccccc2)c1 (centres undefined)	·	–	·	·	–	·	·	·
Cc1nc(NC(=O)c2cc3ccccc3o2)ccc1Br	–	–	–	–	11.1	–	–	–
COc1ccc(NC(=S)N/N=C/c2cccn2Cc2ccccc2F)cc1	–	–	–	–	10.2	–	–	–
COc1ccccc1-c1cc(C(=O)N2CCN(c3ccccc3)CC2)no1	–	–	–	–	–	–	·	·
Cc1ccc2cc(/C=N/NC(=O)[C@H]3C[C@@H]3c3ccccc3)c(Cl)nc2c1	–	–	–	–	24	–	–	–
Cc1ccc(C(C2=C(O)CC(C)(C)CC2=O)C2C(=O)CC(C)(C)CC2=O)s1 (centres undefined)	–	–	–	–	–	–	·	·
COc1ccc(NC(=O)Nc2cccc(Cl)c2Cl)c(OC)n1	–	–	–	–	23	–	–	–
Cc1ccc(CSCC(=O)N/N=C/c2ccc(OCC(=O)Nc3ccc(C)cc3)cc2)cc1	–	–	–	–	16.1	–	–	–
CCCCCN=C(N)N/N=C/c1c[nH]c2ccc(OC)cc12	–	–	–	119.2	10.1	–	14.5	30.9
CCn1c(SCC(=O)Nc2ccccc2OC)nc2ccccc2c1=O	–	–	–	–	–	–	·	·
COc1ccc(-c2ccc(/C=C3/C(=N)N4C(C)=CSC4=NC3=O)o2)c([N+](=O)[O-])c1	–	–	–	–	61	–	–	–
C=CC[C@H](CC(=O)NCCO)C(=O)N[C@@H](COC(=O)[C@@H](CC=C)CC(=O)OC(C)(C)C)Cc1c[nH]c2ccccc12	–	–	–	–	–	·	·	·
Cc1cc(C(O)c2ncc(-c3ccc(Oc4ccccc4)cc3)[nH]2)ccc1F (centres undefined)	·	–	·	·	12	·	–	–
Cc1nc2n[nH]c(N)c2nc1C	·	–	·	·	–	·	·	·

Bioassay records: PubChem BioAssay, several laboratories
